This note sets out measurements from ChEMBL document CHEMBL1123282, “Antiinflammatory activity of substituted 6-hydroxypyrimido[2,1-f]purine-2,4,8(1H,3H,9H)-triones. Atypical nonsteroidal antiinflammatory agents” (J Med Chem, 1986).

The subject of assay [1] is Rattus norvegicus. Kind of assay: Compound was tested in vivo for antiinflammatory activity against chronic adjuvant arthritic rat by therapeutic inhibition 2 degree paw after peroral administration of 5 mg/kg of dose. Conditions: po, read-out: Inhibition.
The species entered for assay [2] is Rattus norvegicus. Kind of assay: Antiinflammatory activity by immune response to collagen II antigen in rats antibody titer was determined by passive hemagglutinination. Format: functional. The gist of the method: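 In rats with bovine type II collagen/incomplete Freund's adjuvant arthritis, the antibody response to collagen II was titred by passive hemagglutination. The delayed-type hypersensitivity component, ear thickness 24 h after intrapinna antigen, was read at day 21.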

The subject of assay [3] is Rattus norvegicus. Put plainly: Compound was tested in vivo for antiinflammatory activity against chronic adjuvant arthritic rat by therapeutic inhibition 1 degree paw after peroral administration of 5 mg/kg of dose. Conditions: po, read-out: Inhibition.
For assay [4], the species on record is Rattus norvegicus. Kind of assay: Delayed Type hypersensitivity (DTH) is measured by increase in ear thickness 24 hours after antigen injection into pinna. Format: functional.
Assay [5] has as its system Rattus norvegicus. Put plainly: Compound was tested in vivo for antiinflammatory activity against chronic adjuvant arthritic rat by prophylactic inhibition 1 degree paw after peroral administration of 2 mg/kg of dose. Conditions: po, read-out: Inhibition.
Assay [6] deals with Rattus norvegicus. Put plainly: Antiinflammatory activity on the development of collagen II arthritis in rats, measured based on animals positive for arthritis by the presence of paw edema. Format: functional. The gist of the method:
(§1)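 Rats immunised with bovine articular-cartilage type II collagen (dissolved in 0.01 M AcOH for 24 h at 4 °C, dialysed against saline) mixed in equal volume with incomplete Freund's adjuvant. Paws were examined weekly for 7 weeks. An animal counted as arthritic at Δ paw volume ≥8.0 (injected paw) or ≥4.0 (noninjected paw). Bone lesions were scored on lateral-projection foot radiographs. 16 rats/group.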

Assay [7] concerns Rattus norvegicus. Kind of assay: Compound was tested in vivo for antiinflammatory activity against chronic adjuvant arthritic rat by prophylactic inhibition 2 degree paw after peroral administration of 2 mg/kg of dose. The note with it: po, read-out: Inhibition.
The test system of assay [8] is Rattus norvegicus. Put plainly: Compound was tested in vivo for antiinflammatory activity against rats by RPAR(reverse passive Arthus reaction) synovitis method. Format: functional. A digest of the protocol: (§2)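 Lewis rats, oral drug or placebo 1 h before iv BSA (2.28 mg in saline), then intraarticular rabbit anti-BSA (0.54 mg) into one knee and saline into the other, under light anesthesia. Second oral dose at 3 h; the total of both doses is the calculated dose. About 17 h after induction, subpatellar tissue with synovium is excised and weighed. Response is antibody-minus-saline knee weight, tested by analysis of variance.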

Assay [9] has as its system Rattus norvegicus. Kind of assay: Antiinflammatory activity against collagen II arthritis in rats, activity % inhibition in noninjected paw edema. Format: functional. Set-up: concentration or dose not given beside the values. The gist of the method: as §1
Assay [10] relates to Rattus norvegicus. Put plainly: Antiinflammatory activity against collagen II arthritis in rats, activity% inhibition in injected paw edema. Format: functional. Set-up: concentration or dose not given beside the values. A digest of the protocol:
as §1

For assay [11], the species on record is Rattus norvegicus. Put plainly: Antiinflammatory activity on the development of collagen II arthritis in rats, measured based on animals positive for arthritis by the presence of bone lesions. Format: functional. The gist of the method: as §1
Assay [12] has as its system Rattus norvegicus. Kind of assay: Compound was tested in vivo for antiinflammatory activity against chronic adjuvant arthritic rat by therapeutic inhibition 2 degree paw. Relative potency with respect to (8-Benzyl-5-hydroxy-1,3-dimethyl-6-propyl-1H,8H-1,3,4b,8,9-pentaaza-fluorene-2. Format: functional.
Assay [13] deals with Rattus norvegicus. Put plainly: Compound was tested in vivo for antiinflammatory activity against chronic adjuvant arthritic rat by therapeutic inhibition 2 degree paw after peroral administration of 36 mg/kg of dose. The note with it: route oral.
For assay [14], the system named is Rattus norvegicus. Put plainly: Compound was tested in vivo for antiinflammatory activity against chronic adjuvant arthritic rat by prophylactic inhibition 2 degree paw after peroral administration of 36 mg/kg of dose. Format: functional. The note with it: po.
Assay [15] has as its system Rattus norvegicus. Put plainly: Compound was tested in vivo against chronic adjuvant arthritic rat by prophylactic inhibition 2 degree paw. Relative potency with respect to (8-Benzyl-5-hydroxy-1,3-dimethyl-6-propyl-1H,8H-1,3,4b,8,9-pentaaza-fluorene-2,4,7-trione). Format: functional.
The test system of assay [16] is Rattus norvegicus. Put plainly: In vivo antiinflammatory activity against rats by RPAR(reverse passive Arthus reaction) synovitis method. Format: functional. Set-up: concentration or dose not given beside the values. The gist of the method: as §2
The subject of assay [17] is Rattus norvegicus. Put plainly: Compound was tested in vivo for antiinflammatory activity against chronic adjuvant arthritic rat by prophylactic inhibition 1 degree paw after peroral administration of 36 mg/kg of dose. Format: functional. The note with it: po.
Assay [18] concerns Rattus norvegicus. Kind of assay: Compound was tested in vivo for antiinflammatory activity against chronic adjuvant arthritic rat by therapeutic inhibition 1 degree paw after peroral administration of 36 mg/kg of dose. Conditions: route oral.
For assay [19], the system named is Rattus norvegicus. Put plainly: Compound was tested in vivo for antiinflammatory activity against chronic adjuvant arthritic rat by therapeutic inhibition 1 degree paw after peroral administration of 9 mg/kg of dose. Format: functional. Conditions: route oral.
For assay [20], the system named is Rattus norvegicus. Put plainly: Compound was tested in vivo for antiinflammatory activity against chronic adjuvant arthritic rat by prophylactic inhibition 1 degree paw after peroral administration of 18 mg/kg of dose. Format: functional. The gist of the method: (§3)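 Prophylactic adjuvant arthritis: heat-killed Mycobacterium tuberculosis powder in paraffin oil (6 mg/mL), 0.1 mL injected into the left hind paw. Drug given orally 1 h before adjuvant, then for 21 consecutive days; controls received methyl cellulose. Left (1°) and right (2°) hind paw volumes were measured by plethysmograph.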

Assay [21] has as its target T1, Polyunsaturated fatty acid 5-lipoxygenase (Rattus norvegicus) (UniProt P12527).
T1 sequence (whole entry): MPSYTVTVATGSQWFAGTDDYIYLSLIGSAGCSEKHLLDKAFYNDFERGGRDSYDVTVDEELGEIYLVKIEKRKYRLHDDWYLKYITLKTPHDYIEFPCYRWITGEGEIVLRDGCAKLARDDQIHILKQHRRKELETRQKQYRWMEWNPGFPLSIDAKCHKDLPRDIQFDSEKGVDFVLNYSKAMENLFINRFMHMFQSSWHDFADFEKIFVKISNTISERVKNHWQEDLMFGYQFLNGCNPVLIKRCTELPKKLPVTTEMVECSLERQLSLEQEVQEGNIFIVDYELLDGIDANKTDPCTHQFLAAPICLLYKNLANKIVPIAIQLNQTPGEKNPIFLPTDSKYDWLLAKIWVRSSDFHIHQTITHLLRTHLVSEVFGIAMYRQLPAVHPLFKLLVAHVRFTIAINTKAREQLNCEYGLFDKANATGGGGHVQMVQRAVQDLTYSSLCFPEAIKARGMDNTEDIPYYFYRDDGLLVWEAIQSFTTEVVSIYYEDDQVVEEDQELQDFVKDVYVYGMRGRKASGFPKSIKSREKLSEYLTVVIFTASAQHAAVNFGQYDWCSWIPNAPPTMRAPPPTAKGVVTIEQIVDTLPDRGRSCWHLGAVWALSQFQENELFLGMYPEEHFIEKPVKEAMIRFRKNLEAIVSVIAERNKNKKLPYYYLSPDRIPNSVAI
Put plainly: In vitro inhibitory activity against Lipoxygenase in rat neutrophils at a dose of 50 uM. The gist of the method:
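Neutrophils come from the 4 h pleural exudate of male Wistar-Lewis rats given iv BSA plus intrapleural rabbit anti-BSA IgG. Cells are washed, red cells lysed with NH4Cl, and resuspended at about 5×10^6 cells/0.1 mL in Tris pH 7.4 with NaCl and 1 mM CaCl2. Cells are preincubated with compound 4 min at room temperature.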

The subject of assay [22] is Rattus norvegicus. Put plainly: Compound was tested in vivo for antiinflammatory activity against chronic adjuvant arthritic rat by therapeutic inhibition 2 degree paw after peroral administration of 9 mg/kg of dose. Format: functional. Conditions: route oral.
The target in assay [23] is Cyclooxygenase (Rattus norvegicus) (UniProt P35355+Q63921). Put plainly: In vitro inhibitory activity against Prostaglandin G/H synthase in rat neutrophils at a dose of 50 uM.
The subject of assay [24] is Rattus norvegicus. Kind of assay: Tested in vivo for antiinflammatory activity against chronic adjuvant arthritic rat by prophylactic inhibition 1 degree paw after peroral administration of 9 mg/kg of dose. Format: functional. The note with it: route oral. A digest of the protocol: (§4)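 Prophylactic regimen, rats. Adjuvant is heat-killed Mycobacterium tuberculosis ground to a fine powder in paraffin oil (6 mg/mL); 0.1 mL is injected into the left hind paw. Oral drug is given 1 h before adjuvant challenge, then for 21 consecutive days; controls receive methyl cellulose. Left (1°) and right (2°) hind paw volumes are measured by plethysmograph.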

Assay [25] deals with Rattus norvegicus. Put plainly: Tested in vivo for antiinflammatory activity against chronic adjuvant arthritic rat by prophylactic inhibition 2 degree paw after peroral administration of 9 mg/kg of dose. Format: functional. The note with it: route oral. A digest of the protocol: as §4
Assay [26] has as its system Rattus norvegicus. Kind of assay: Compound was tested in vivo for antiinflammatory activity against chronic adjuvant arthritic rat by prophylactic inhibition 2 degree paw after peroral administration of 18 mg/kg of dose. Format: functional. Conditions: route oral. A digest of the protocol:
as §3

Assay [27] relates to Rattus norvegicus. Kind of assay: compound was tested in vivo for antiinflammatory activity against rats by RPAR(reverse passive Arthus reaction) synovitis method. Format: functional. A digest of the protocol:
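Lewis rats dosed orally 1 h before iv BSA (2.28 mg) and intraarticular rabbit anti-BSA (0.54 mg) into one knee, saline into the other; dosed orally again at 3 h. Total dose counted. At about 17 h, subpatellar tissue with synovium weighed; Δ weight between the two knees taken as the response. Compared with lesion controls by ANOVA.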

Molecules are shown by their SMILES. “And” between values parts separate entries of the source, which are not always exact repeats. Identical values can stand only once.

One may read the ED50 as the dose that gives a 50% effect, or the effect in half of the subjects. What is called Inhibition is the percentage by which the read-out fell short of the control. In the case of `CN1C(C(=O)Nc2ccccn2)=C(O)c2ccccc2S1(=O)=O` [PIROXICAM], the results for the inhibition in vivo at 5 mg/kg in the assay on Rattus norvegicus [1] and in the assay with Rattus norvegicus [3] were 80% and 68%, respectively. This compound displayed an Antibody titer in the assay filed under Rattus norvegicus [2] of 12.2. For the same compound, the DTH in the assay filed under Rattus norvegicus [4] was found to be 0.0526 mm. Besides, the inhibition in vivo at 2 mg/kg with Rattus norvegicus [5] worked out at 66%; with Rattus norvegicus [7], 84%. The Positive was determined as 73.3% in the assay with Rattus norvegicus [6] and 60% in the assay filed under Rattus norvegicus [11]. In the assay with Rattus norvegicus [8], this compound yielded an ED50 of 3.5 mg/kg. Besides, the Inhibition in the assay with Rattus norvegicus [9] and in the assay with Rattus norvegicus [10] was 0% in each case.
A word on the inhibition: it is the percentage by which the read-out fell short of the control. As to `CCCc1c(O)n(Cc2ccccc2)c2nc3c(c(=O)n(C)c(=O)n3C)n2c1=O`, the Relative potency in the assay with Rattus norvegicus [12] and with Rattus norvegicus [15] was 1 each time. Further, the Antibody titer in the assay listed under Rattus norvegicus [2] worked out at 9.2. Besides, the Inhibition with Rattus norvegicus [13] was found to be 77%; with Rattus norvegicus [16] it was 33%; with Rattus norvegicus [18], 64%; in the assay with Rattus norvegicus [9], 37.5%; with Rattus norvegicus [20] (route oral, 18 mg/kg) it was 41%; in the assay on Rattus norvegicus [10], 9.6%. The compound also came in with a DTH in the assay filed under Rattus norvegicus [4] of 0.0464 mm. Also, the inhibition in vivo at 36 mg/kg turned out to be 78% in the assay with Rattus norvegicus [14] and 59% in the assay with Rattus norvegicus [17]. Also, the Positive with Rattus norvegicus [6] and in the assay filed under Rattus norvegicus [11] was 26.7% throughout. In addition, the inhibition in vivo at 9 mg/kg with Rattus norvegicus [19] was 17%; with Rattus norvegicus [22], 15%; in the assay on Rattus norvegicus [24], 16%; in the assay with Rattus norvegicus [25], 38%. In addition, the inhibition in vivo at 18 mg/kg was 41% with Rattus norvegicus [20] (Rattus norvegicus, po) and 52% with Rattus norvegicus [26]. Further, the inhibition in assay [21] was 0% and 5%; in [23] it was 43%.
`Cn1c(=O)c2c(nc3n(Cc4ccccc4)c(=O)/c(=C/O)c(=O)n23)n(C)c1=O`: the Inhibition in the assay with Rattus norvegicus [27] is 14%.
